Three compounds from ChEMBL document CHEMBL1649293, “Susceptibilities of human cytomegalovirus clinical isolates and other herpesviruses to new acetylated, tetrahalogenated benzimidazole D-ribonucleosides” (Antimicrob Agents Chemother, 2009) can be followed below.

SMILES strings stand for the structures. pEC50: −log10 of the molar value. Activity calls are given as the source filed them. The rule behind the calls is not given here.

The test system of series [1] is Human betaherpesvirus 5. Kind of series: Antiviral activity against ganciclovir-sensitive HCMV infected in HFF assessed as formation of viral capsid type B at 10 uM measured after 72 hrs postinfection by electron microscopy. The format is functional. The method in brief: (§1)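 HFF (1 × 10^6) infected with GCV-sensitive or GCV-resistant clinical isolates at MOI 1, with or without 10 μM compound. Cells fixed 72 h p.i., embedded, thin-sectioned, and examined by transmission EM at 120 kV. Nuclear A, B and C capsids counted.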

Series [2] has as its system Human betaherpesvirus 5. Kind of series: Antiviral activity against ganciclovir-sensitive HCMV infected in HFF assessed as reduction in viral plaque formation after 8 days by microscopy. The following applies: Human betaherpesvirus 5, 192 h. The format is functional, organism-based. The method in brief: (§2)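 HFF (1 × 10^5/well) infected with GCV-sensitive or GCV-resistant clinical isolates at MOI 0.01. After 1 h, inoculum replaced by methyl cellulose overlay with DMEM, 3% FCS and compound dilutions in duplicate. Incubation 8 days at 37°C, then crystal violet staining and plaque counting by microscope. EC50 derived relative to untreated cells.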

Series [3] has as its system Human betaherpesvirus 5. Kind of series: Antiviral activity against ganciclovir-resistant HCMV infected in HFF assessed as formation of viral capsid type C at 10 uM measured after 72 hrs postinfection by electron microscopy. The format is functional. The method in brief:
as §1

In series [4] the test system is Murid betaherpesvirus 1 (mouse cytomegalovirus). Kind of series: Antiviral activity against MCMV Smith infected in NIH 3T3 assessed as viral plaque formation at 5 uM after 8 days by microscopy relative to control.
Series [5] in a line: Selectivity index, ratio of CC50 for HFF to EC50 for ganciclovir-sensitive HCMV infected in HFF.
Series [6] in a line: Cytotoxicity against rat Rat2 cells after 8 days by XTT assay. The format is cell-based. An outline of the steps:
(§3)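 XTT cell-proliferation read-out after 8 days of exposure at 37°C to varied drug concentrations. Absorbance was read at 492 nm against 650 nm reference, 4 h after adding XTT labeling mixture. CC50 was determined.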

Series [7] relates to Human betaherpesvirus 5. Kind of series: Antiviral activity against ganciclovir-sensitive HCMV infected in HFF assessed as cleavage of viral DNA concatemer at 30 uM measured after 72 hrs postinfection by […]. The format is functional, organism-based. The method in brief:
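HFF (1 × 10^6) infected with a GCV-sensitive clinical isolate at MOI 1 in the presence of 30 μM compound. DNA was harvested at 72 h p.i. and separated by PFGE in 1% low-melting agarose (15–110 s, 150 V, 27 h). Cleavage into unit-length genomes was judged after ethidium bromide staining.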

Series [8] in a line: Cytotoxicity against HFF after 8 days by XTT assay. The series is classed as cell-based. The following applies: human, HFF cells. The method in brief: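 XTT proliferation assay: HFF seeded at 5 × 10^4/well were exposed to a range of drug concentrations for 8 days at 37°C. XTT labeling mixture was then added for 4 h, and absorbance was read at 492 nm (reference 650 nm). CC50 was derived.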
(Tetrazolium dyes change colour on reduction, which living cells bring about.)

The subject of another series is Human alphaherpesvirus 3. Nature of the series: Antiviral activity against VZV OKA infected in HFF assessed as viral plaque formation at 5 uM after 8 days by microscopy relative to control. The format is functional. An outline of the steps:
(§4)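 Plaque reduction with compound at a single concentration of 5 μM. After infection, plaques were counted under a microscope, and inhibition was expressed relative to untreated infected cells.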

The subject of series [9] is Human betaherpesvirus 5. Nature of the series: Antiviral activity against ganciclovir-resistant HCMV infected in HFF assessed as cleavage of viral DNA concatemer at 30 uM measured after 72 hrs postinfection by […]. The series is classed as functional, organism-based.
In series [10] the test system is Human betaherpesvirus 5. Nature of the series: Antiviral activity against ganciclovir-resistant HCMV infected in HFF assessed as formation of viral capsid type B at 10 uM measured after 72 hrs postinfection by electron microscopy. The series is classed as functional. An outline of the steps: as §1
Series [11] deals with Human betaherpesvirus 5. Nature of the series: Antiviral activity against HCMV AD169 infected in HFF assessed as viral plaque formation at 5 uM after 8 days by microscopy relative to control. The format is functional. An outline of the steps:
as §4

In the next series the test system is Human alphaherpesvirus 1. Nature of the series: Antiviral activity against Herpes simplex virus 1 KOS infected in HFF assessed as viral plaque formation at 5 uM after 8 days by microscopy relative to control. The series is classed as functional. An outline of the steps:
as §4

The subject of series [12] is Human betaherpesvirus 5. Kind of series: Antiviral activity against ganciclovir-resistant HCMV infected in HFF assessed as formation of viral capsid type A at 10 uM measured after 72 hrs postinfection by electron microscopy. The format is functional. An outline of the steps: as §1
Series [13] is described as follows: Cytotoxicity against mouse NIH/3T3 cells after 8 days by XTT assay. The series is classed as cell-based, NIH3T3. The method in brief: as §3
In series [14] the test system is Human betaherpesvirus 5. Kind of series: Antiviral activity against ganciclovir-sensitive HCMV infected in HFF assessed as formation of viral capsid type A at 10 uM measured after 72 hrs postinfection by electron microscopy. The format is functional. An outline of the steps: as §1
Series [15] is described as follows: Selectivity index, ratio of CC50 for HFF to EC50 for ganciclovir-resistant HCMV infected in HFF. An outline of the steps:
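CC50 in HFF (5 × 10^4/well) after 8 days at 37°C with drug dilutions, read by XTT (4 h, A492 with 650 nm reference). EC50 from 8-day plaque reduction in HFF infected with GCV-resistant clinical isolate at MOI 0.01 under methyl cellulose, duplicates, crystal violet staining.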

Series [16] deals with Human betaherpesvirus 5. Kind of series: Antiviral activity against ganciclovir-sensitive HCMV infected in HFF assessed as formation of viral capsid type C at 10 uM measured after 72 hrs postinfection by electron microscopy. The series is classed as functional. An outline of the steps: as §1
Series [17] concerns Human betaherpesvirus 5. Nature of the series: Antiviral activity against ganciclovir-resistant HCMV infected in HFF assessed as reduction in viral plaque formation after 8 days by microscopy. The series is classed as functional, organism-based. The following applies: Human betaherpesvirus 5, 192 h. The method in brief: as §2
Series [18] concerns Human betaherpesvirus 5. Nature of the series: Antiviral activity against ganciclovir-resistant HCMV infected in HFF assessed as cleavage of viral DNA concatemer at 10 uM measured after 72 hrs postinfection by […]. The format is functional, organism-based.
The test system of series [19] is Human betaherpesvirus 5. Nature of the series: Antiviral activity against ganciclovir-sensitive HCMV infected in HFF assessed as cleavage of viral DNA concatemer at 10 uM measured after 72 hrs postinfection by […]. The format is functional, organism-based. The method in brief:
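HFF (1 × 10^6) infected with a GCV-sensitive clinical isolate at MOI 1 and treated with 10 μM compound. DNA was isolated 72 h p.i. and run by pulsed-field electrophoresis on 1% low-melting agarose (15–110 s pulses, 150 V, 27 h). Unit-length versus concatemeric DNA was viewed by ethidium bromide staining. Mock- and AD169-infected cells served as controls.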

For orientation: pEC50 means the negative decadic logarithm of the EC50, by convention in mol/L. As a reminder, the CC50 is the concentration at which the toxic effect on the cells reaches its halfway point. A lower CC50 goes with harm at low concentration. For the compound `CC(=O)OC[C@H]1O[C@@H](n2c(Br)nc3c(Cl)c(Cl)c(Cl)cc32)[C@H](OC(C)=O)[C@@H]1OC(C)=O`, the Activity worked out at 60.5% in the series on Human betaherpesvirus 5 [1]; 24% with Human betaherpesvirus 5 [3]; 70.8% in [4]; 26.1% in the series with Human alphaherpesvirus 3; 60.7% in the series on Human betaherpesvirus 5 [10]; 0.42% with Human betaherpesvirus 5 [11]. Further, the Activity with Human alphaherpesvirus 1 was found to be 76.6%; in the series on Human betaherpesvirus 5 [12], 15.3%; in the series on Human betaherpesvirus 5 [14], 10.7%; with Human betaherpesvirus 5 [16] it was 28.8%. For the same compound, the pEC50 is 6.48 with Human betaherpesvirus 5 [2] and 6.30 with Human betaherpesvirus 5 [17]. Also, the results for the Ratio CC50/EC50 in series [5] and in series [15] were 121 and 55.8, respectively. For the same compound, the half-maximal cytotoxic concentration (CC50) at 192 h in series [6] was determined as 14.5 µM; in [8], 27.9 µM; in [13], 15.1 µM. For the same compound, the result with Human betaherpesvirus 5 [7] and in the series on Human betaherpesvirus 5 [9] was Active.
As to `OC[C@H]1O[C@@H](n2c(Br)nc3cc(Cl)c(Cl)cc32)[C@H](O)[C@@H]1O`, the Activity in the series on Human betaherpesvirus 5 [1] turned out to be 67.2%; in the series on Human betaherpesvirus 5 [3], 31.2%; in [4], 41.6%; in the series with Human alphaherpesvirus 3 it was 31.6%; in the series on Human betaherpesvirus 5 [10] it was 55%; with Human betaherpesvirus 5 [11] it was 0.34%. For the same compound, the Activity was found to be 46.6% in the series on Human alphaherpesvirus 1, 13.8% in the series on Human betaherpesvirus 5 [12], 13.6% in the series on Human betaherpesvirus 5 [14] and 21.4% in the series with Human betaherpesvirus 5 [16]. Further, the pEC50 with Human betaherpesvirus 5 [2] was 6.46; in the series on Human betaherpesvirus 5 [17] it was 6.33. The Ratio CC50/EC50 in series [5] was 896; in series [15], 667. Besides, the CC50 at 192 h in series [6] worked out at 136 µM; in [8], 314 µM; in series [13], 88.1 µM.
Take `CC(=O)OC[C@H]1O[C@@H](n2c(Cl)nc3c(Cl)c(Cl)c(Cl)cc32)[C@H](OC(C)=O)[C@@H]1OC(C)=O`: the Activity came to 76.4% in the series on Human betaherpesvirus 5 [1]; 29.9% in the series with Human betaherpesvirus 5 [3]; 68.3% in series [4]; 31.1% in the series on Human alphaherpesvirus 3; 61.5% in the series with Human betaherpesvirus 5 [10]; 0.25% in the series with Human betaherpesvirus 5 [11]. Also, the Activity worked out at 8.6% with Human betaherpesvirus 5 [12], 10.5% in the series with Human betaherpesvirus 5 [14] and 13.3% in the series with Human betaherpesvirus 5 [16]. Further, the figures for the pEC50 with Human betaherpesvirus 5 [2] and with Human betaherpesvirus 5 [17] were 6.47 and 6.82, respectively. Also, the Ratio CC50/EC50 in series [5] was 202; in series [15] it was 445. The CC50 at 192 h in series [6] came to 19.2 µM; in series [8] it was 66.7 µM; in [13] it was 39.6 µM. For the same compound, the outcome with Human betaherpesvirus 5 [18] and in the series on Human betaherpesvirus 5 [19] was Active.
